Test results reported in ChEMBL document CHEMBL4311935, “Synthesis and antitumor activity of fluorouracil - oleanolic acid/ursolic acid/glycyrrhetinic acid conjugates” (Medchemcomm, 2019).
Active and inactive are the calls of the source. No cut-off for these calls is given here.

Key:
[1] = system: A549; experiment: Induction of apoptosis in human A549 cells assessed as activation of caspase-8 at 20 uM using FITC-DEVD-FMK as substrate after 48 hrs by flow cytometric analysis (reference value: 9.76 %); type: functional
[2] = system: A549; experiment: Induction of apoptosis in human A549 cells assessed as early apoptotic cells at 20 uM after 48 hrs by AnnexinV-FITC/propidium iodide staining based flow cytometry analysis (reference value: 0.99 %); type: functional
[3] = system: A549; experiment: Induction of apoptosis in human A549 cells assessed as early apoptotic cells at 10 uM after 48 hrs by AnnexinV-FITC/propidium iodide staining based flow cytometry analysis (reference value: 0.99 %); type: functional
[4] = system: A549; experiment: Induction of apoptosis in human A549 cells assessed as stimulation of ROS generation at 20 uM after 48 hrs by DCFH-DA staining-based flow cytometric analysis (reference value: 42.5 %); type: functional
[5] = system: A549; experiment: Induction of apoptosis in human A549 cells assessed as late apoptotic cells at 20 uM after 48 hrs by AnnexinV-FITC/propidium iodide staining based flow cytometry analysis (reference value: 4.19 %); type: functional
[6] = system: A549; experiment: Induction of apoptosis in human A549 cells assessed as early apoptotic cells at 15 uM after 48 hrs by AnnexinV-FITC/propidium iodide staining based flow cytometry analysis (reference value: 0.99 %); type: functional
[7] = system: A549; experiment: Induction of apoptosis in human A549 cells assessed as activation of caspase-3 at 10 uM using FITC-DEVD-FMK as substrate after 48 hrs by flow cytometric analysis (reference value: 5.99 %); type: functional
[8] = system: NCI/ADR-RES; experiment: Cytotoxicity against human MCF7/ADR cells assessed as cell growth inhibition after 48 hrs by MTT assay; type: functional, cell-based
[9] = system: A549; experiment: Cytotoxicity against human A549 cells assessed as cell growth inhibition after 48 hrs by MTT assay; type: functional, cell-based; conditions: A549, 48 h
[10] = system: A549; experiment: Induction of apoptosis in human A549 cells assessed as stimulation of intracellular calcium influx by measuring fluorescence intensity at 10 to 15 uM after 48 hrs by Fluo-3/AM probe based flow cytometry analysis; type: functional, cell-based
In short: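 Cells were seeded in six-well plates for 24 h, then treated at 0, 10 or 15 μM for 48 h. They were harvested, washed three times in serum-free RPMI 1640 and loaded with Fluo-3 AM (0.5 μM) for 60 min. After two washes and resuspension in serum-free medium, fluorescence was measured immediately by flow cytometry.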

[11] = system: L02; experiment: Cytotoxicity against human LO2 cells assessed as cell growth inhibition after 48 hrs by MTT assay; type: cell-based; conditions: L02, 48 h
[12] = system: A549; experiment: Induction of cell cycle arrest in human A549 cells assessed as accumulation at G2 phase at 20 uM after 48 hrs by RNase/propidium iodide staining based flow cytometry analysis (reference value: 5.14 %); type: functional
In short: (§1)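 A549 cells were grown in dishes for 24 h, then treated at 0, 10, 15 or 20 μM for 48 h. Cells were washed in cold PBS, fixed in cold 75% ethanol and held at −20 °C for 36 h. They were then treated with RNase A (100 μg mL–1) for 30 min and stained with propidium iodide (1 mg mL–1 stock) for 10 min in the dark before flow cytometry.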

[13] = system: A549; experiment: Induction of cell cycle arrest in human A549 cells assessed as accumulation at S phase at 10 uM after 48 hrs by RNase/propidium iodide staining based flow cytometry analysis (reference value: 24.23 %); type: functional; in short: as §1
[14] = system: Bel-7402; experiment: Cytotoxicity against human Bel7402 cells assessed as cell growth inhibition after 48 hrs by MTT assay; type: functional, cell-based; conditions: Bel-7402, 48 h
[15] = system: A549; experiment: Induction of apoptosis in human A549 cells assessed as stimulation of ROS generation at 25 uM after 48 hrs by DCFH-DA staining-based flow cytometric analysis (reference value: 42.5 %); type: functional
[16] = system: A549; experiment: Induction of cell cycle arrest in human A549 cells assessed as accumulation at G2 phase at 15 uM after 48 hrs by RNase/propidium iodide staining based flow cytometry analysis (reference value: 5.14 %); type: functional; in short: as §1
[17] = system: A549; experiment: Induction of apoptosis in human A549 cells assessed as activation of caspase-8 at 10 uM using FITC-DEVD-FMK as substrate after 48 hrs by flow cytometric analysis (reference value: 9.76 %); type: functional
[18] = system: MCF7; experiment: Cytotoxicity against human MCF7 cells assessed as cell growth inhibition after 48 hrs by MTT assay; type: functional, cell-based; conditions: MCF7, 48 h
[19] = system: A549; experiment: Induction of cell cycle arrest in human A549 cells assessed as accumulation at S phase at 20 uM after 48 hrs by RNase/propidium iodide staining based flow cytometry analysis (reference value: 24.23 %); type: functional; in short: as §1
[20] = system: A549; experiment: Induction of cell cycle arrest in human A549 cells assessed as accumulation at G2 phase at 10 uM after 48 hrs by RNase/propidium iodide staining based flow cytometry analysis (reference value: 5.14 %); type: functional; in short: as §1
[21] = system: A549; experiment: Induction of apoptosis in human A549 cells assessed as activation of caspase-8 at 15 uM using FITC-DEVD-FMK as substrate after 48 hrs by flow cytometric analysis (reference value: 9.76 %); type: functional
[22] = system: Bel7402/5-FU; experiment: Cytotoxicity against human Bel7402/5-FU cells assessed as cell growth inhibition after 48 hrs by MTT assay; type: functional, cell-based
[23] = system: A549; experiment: Induction of cell cycle arrest in human A549 cells assessed as accumulation at S phase at 15 uM after 48 hrs by RNase/propidium iodide staining based flow cytometry analysis (reference value: 24.23 %); type: functional; in short: as §1
[24] = system: K562/Adr; experiment: Cytotoxicity against human K562/ADR cells assessed as cell growth inhibition after 48 hrs by MTT assay; type: functional, cell-based
[25] = system: A549; experiment: Induction of apoptosis in human A549 cells assessed as late apoptotic cells at 10 uM after 48 hrs by AnnexinV-FITC/propidium iodide staining based flow cytometry analysis (reference value: 4.19 %); type: functional
[26] = system: A549; experiment: Induction of apoptosis in human A549 cells assessed as activation of caspase-3 at 15 uM using FITC-DEVD-FMK as substrate after 48 hrs by flow cytometric analysis (reference value: 5.99 %); type: functional
[27] = system: A549/TR; experiment: Cytotoxicity against human A549/T cells assessed as cell growth inhibition after 48 hrs by MTT assay; type: functional, cell-based
[28] = system: A549; experiment: Induction of cell cycle arrest in human A549 cells assessed as accumulation at G1 phase at 15 uM after 48 hrs by RNase/propidium iodide staining based flow cytometry analysis (reference value: 70.63 %); type: functional; in short: as §1
[29] = system: A549; experiment: Induction of apoptosis in human A549 cells assessed as activation of caspase-3 at 20 uM using FITC-DEVD-FMK as substrate after 48 hrs by flow cytometric analysis (reference value: 5.99 %); type: functional
[30] = system: A549; experiment: Induction of cell cycle arrest in human A549 cells assessed as accumulation at G1 phase at 10 uM after 48 hrs by RNase/propidium iodide staining based flow cytometry analysis (reference value: 70.63 %); type: functional; in short: as §1
[31] = system: A549; experiment: Induction of apoptosis in human A549 cells assessed as late apoptotic cells at 15 uM after 48 hrs by AnnexinV-FITC/propidium iodide staining based flow cytometry analysis (reference value: 4.19 %); type: functional
[32] = system: K562; experiment: Cytotoxicity against human K562 cells assessed as cell growth inhibition after 48 hrs by MTT assay; type: functional, cell-based; conditions: K562, 48 h
[33] = system: A549; experiment: Induction of cell cycle arrest in human A549 cells assessed as accumulation at G1 phase at 20 uM after 48 hrs by RNase/propidium iodide staining based flow cytometry analysis (reference value: 70.63 %); type: functional; in short: as §1

Structure (SMILES): CC1(C)[C@@H](O)CC[C@]2(C)[C@H]3C(=O)C=C4[C@@H]5C[C@@](C)(C(=O)OCCCCCCCCn6cc(F)c(=O)[nH]c6=O)CC[C@]5(C)CC[C@@]4(C)[C@]3(C)CC[C@@H]12
- Activity [1]: 32.4%
- Activity [2]: 3.5%
- Activity [3]: 1.61%
- Activity [4]: 40.5%
- Activity [5]: 46.4%
- Activity [6]: 2.71%
- Activity [7]: 24.5%
- IC50 [8]: 23.4 µM
- IC50 [9]: 15.7 µM
- Activity [10]: Active
- IC50 [11]: 20.9 µM
- Activity [12]: 2.81%
- Activity [13]: 20.81%
- IC50 [14]: 21 µM
- Activity [15]: 34.9%
- Activity [16]: 4.27%
- Activity [17]: 9.26%
- IC50 [18]: 12.9 µM
- Activity [19]: 5.01%
- Activity [20]: 5.58%
- Activity [21]: 12.7%
- IC50 [22]: 19.8 µM
- Activity [23]: 19.66%
- IC50 [24]: 27 µM
- Activity [25]: 5.43%
- Activity [26]: 50.9%
- IC50 [27]: 20.7 µM
- Activity [28]: 76.07%
- Activity [29]: 64.7%
- Activity [30]: 73.61%
- Activity [31]: 31.91%
- IC50 [32]: 9.8 µM
- Activity [33]: 92.18%
